Our source for the IC50 and inhibition values is ChEMBL document CHEMBL1914330 (Eur J Med Chem, 2011).

One may read the IC50 as the point on the concentration scale where inhibition reaches its midpoint.

Active and inactive are the calls of the source. No cut-off for these calls is given here.

The subject of experiment [1] is CCRF-CEM. The experiment can be described thus: Antiproliferative activity against human CEM cells after 2 days by coulter counter analysis. In kind it is functional, cell-based. The note with it: 48 h. The essentials: (§1)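 Cells suspended at 300,000–500,000 cells/mL and mixed 1:1 with diluted compound. Incubated at 37 °C for two days, then counted with a Coulter counter. IC50 is the concentration inhibiting proliferation by 50%, as mean ± SE from dose-response curves of at least three independent experiments.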

The next experiment deals with HeLa. In words: Antiproliferative activity against human HeLa cells after 2 days by coulter counter analysis. The note with it: 48 h. Format: functional, cell-based. The essentials:
as §1

In the next experiment the test system is MOLT-4. In words: Antiproliferative activity against human MOLT4 cells after 2 days by coulter counter analysis. In kind it is functional, cell-based. The conditions noted are these: MOLT-4, 48 h.
The test system of another experiment is FM3A. The experiment can be described thus: Antiproliferative activity against mouse FM3A cells after 2 days by coulter counter analysis. In kind it is functional, cell-based. The conditions noted are these: 48 h.
Another experiment has as its system L1210. The experiment can be described thus: Antiproliferative activity against mouse L1210 cells after 2 days by coulter counter analysis. Format: functional, cell-based. The conditions noted are these: L1210, 48 h. The essentials:
as §1

For a further experiment, the species on record is Bos taurus. In words: Inhibition of bovine brain tubulin polymerization at 20 uM after 20 mins by turbidimetry. The essentials:
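Purified bovine brain tubulin at 10 µM was preincubated with compound in glutamate buffer at 30 °C, then cooled to 0 °C and GTP added. Samples were warmed to 30 °C in a recording spectrophotometer and assembly followed by turbidity.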

For experiment [2], the system named is CCRF-CEM. The experiment can be described thus: Antiproliferative activity against human CEM cells after 72 hrs by MTT assay. In kind it is functional, cell-based. The procedure, abridged: (§2)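 Cells seeded at 8 × 10³ per well in complete medium and exposed to a range of compound concentrations at 37 °C for 72 h. Viability read by MTT test. IC50 taken as the concentration inhibiting proliferation by 50%.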
(Tetrazolium assays rely on reduction of a dye to a coloured formazan, in cell work by metabolically active cells.)

Experiment [3] in a line: Antiproliferative activity against human vinblastine-resistant CEM/VBL100 cells after 72 hrs by MTT assay. In kind it is functional, cell-based. The note with it: CEM/VBL100, 72 h. The procedure, abridged:
as §2

The nature of experiment [4]: Antiproliferative activity against human taxol-resistant A549-T12 cells after 72 hrs by MTT assay. In kind it is functional, cell-based. The conditions noted are these: A549, 72 h. The essentials: as §2

For the compound `COc1ccc(C(=O)c2sc(N3CCCC3)nc2N)cc1`, the IC50 in the experiment on CCRF-CEM [1], in the experiment with HeLa, with MOLT-4, with FM3A and in the experiment on L1210 was more than 200 µM throughout.

For `Nc1nc(N2CCCC2)sc1C(=O)c1ccc(Cl)cc1`, the IC50 with CCRF-CEM [1], in the experiment with HeLa, with MOLT-4, with FM3A and in the experiment with L1210 was more than 200 µM each time.

On to `COc1ccc(C(=O)c2sc(N3CCCC3)nc2N)cc1OC`, for which the IC50 in the experiment on CCRF-CEM [1] worked out at 19 µM; in the experiment on HeLa, 36 µM; with MOLT-4, 31 µM; in the experiment on FM3A it was 112 µM; in the experiment on L1210 it was 60 µM.

As for `COc1cccc(C(=O)c2sc(N3CCCC3)nc2N)c1`, the IC50 in the experiment on CCRF-CEM [1], with HeLa, in the experiment with MOLT-4, in the experiment with FM3A and in the experiment on L1210 was more than 200 µM each time.

As to `Nc1nc(N2CCCC2)sc1C(=O)c1ccccc1`, the IC50 in the experiment on CCRF-CEM [1], in the experiment with HeLa, in the experiment with MOLT-4, with FM3A and with L1210 was more than 200 µM in each case.

For the compound `COc1ccccc1C(=O)c1sc(N2CCCC2)nc1N`, the IC50 is 171 µM in the experiment with CCRF-CEM [1]; 185 µM in the experiment with HeLa; more than 200 µM in the experiment with MOLT-4; more than 200 µM in the experiment on FM3A; more than 200 µM with L1210.

As to `COc1cc(C(=O)c2sc(N)nc2N)cc(OC)c1OC`, the inhibition result in the experiment filed under Bos taurus is “inactive”. Moreover, the IC50 was 42 µM with CCRF-CEM [1], 31 µM in the experiment with HeLa, 63 µM in the experiment with FM3A and 48 µM in the experiment on L1210.

Consider `COc1cc(C(=O)c2sc(N(C)Cc3ccccc3)nc2N)cc(OC)c1OC`, for which the IC50 in the experiment on CCRF-CEM [1], in the experiment with HeLa, in the experiment with MOLT-4, in the experiment with FM3A and in the experiment with L1210 was more than 200 µM throughout.

On to `COc1cc(C(=O)c2sc(N3CCOCC3)nc2N)cc(OC)c1OC`, for which the inhibition result in the experiment filed under Bos taurus was “inactive”. Moreover, the IC50 came to 25 µM with CCRF-CEM [1]; 8.8 µM in the experiment on HeLa; 22 µM in the experiment on MOLT-4; 24 µM in the experiment on FM3A; 38 µM in the experiment with L1210.

As for `CCCCN(C)c1nc(N)c(C(=O)c2cc(OC)c(OC)c(OC)c2)s1`, the IC50 in the experiment on CCRF-CEM [1] is 42 µM; in the experiment on HeLa, 31 µM; in the experiment on MOLT-4 it was 32 µM; in the experiment with FM3A, 47 µM; with L1210 it was 53 µM.

Consider `COc1cc(C(=O)c2sc(N3CCCCC3)nc2N)cc(OC)c1OC`, for which, in the experiment filed under Bos taurus, the inhibition result was “inactive”. Moreover, the IC50 in the experiment with CCRF-CEM [1] came out at 22 µM; in the experiment with HeLa it was 11 µM; in the experiment with MOLT-4, 16 µM; with FM3A it was 39 µM; in the experiment on L1210, 43 µM.

As to `CC[C@]1(O)C[C@@H]2CN(CCc3c([nH]c4ccccc34)[C@@](C(=O)OC)(c3cc4c(cc3OC)N(C)[C@H]3[C@@](O)(C(=O)OC)[C@H](OC(C)=O)[C@]5(CC)C=CCN6CC[C@]43[C@@H]65)C2)C1` [VINBLASTINE], the IC50 is 0.004 µM in the experiment with CCRF-CEM [2] and 0.23 µM in experiment [3].

In the case of `CCN(CC)c1nc(N)c(C(=O)c2cc(OC)c(OC)c(OC)c2)s1`, the inhibition result in the experiment filed under Bos taurus was “inactive”. The IC50 is 78 µM in the experiment with CCRF-CEM [1], 38 µM in the experiment with HeLa, 115 µM with FM3A and 62 µM in the experiment on L1210.

`COc1cc(C(=O)c2sc(N(C)C)nc2N)cc(OC)c1OC`: the inhibition entry in the experiment filed under Bos taurus is “inactive”. Also, the IC50 stood at 11 µM in the experiment with CCRF-CEM [1], 8.2 µM in the experiment on HeLa, 12 µM in the experiment on FM3A and 11 µM with L1210.

For `Nc1nc(N2CCCC2)sc1C(=O)c1ccc(Br)cc1`, the IC50 in the experiment on CCRF-CEM [1], in the experiment on HeLa, with MOLT-4, in the experiment on FM3A and in the experiment with L1210 was more than 200 µM each time.

As to `COc1ccc(/C=C\c2cc(OC)c(OC)c(OC)c2)cc1O` [COMBRETASTATIN A4], the results for the IC50 in the experiment with CCRF-CEM [1], in the experiment on HeLa and with L1210 were 0.002 µM, 0.002 µM and 0.003 µM, respectively.

Consider `CC(=O)O[C@H]1C(=O)[C@@]2(C)[C@H]([C@H](OC(=O)c3ccccc3)[C@]3(O)C[C@H](OC(=O)[C@H](O)[C@@H](NC(=O)c4ccccc4)c4ccccc4)C(C)=C1C3(C)C)[C@]1(OC(C)=O)CO[C@@H]1C[C@@H]2O` [PACLITAXEL], for which the IC50 in [4] was 0.075 µM.
